# Measurements pooled from the literature.
# Protocols differ between the studies behind these lines.
# CTSS: Cathepsin S (CTSS, Homo sapiens, UniProt P25774)
# MAOA: Amine oxidase [flavin-containing] A (MAOA, Homo sapiens, UniProt P21397)
Structure (SMILES),target,read-out,action,method,concentration,inhibition [%]
CC(C)C[C@H](NC(=O)[C@H]1O[C@@H]1C(=O)O)C(=O)NCCCCN=C(N)N,CTSS,enzyme activity,inhibitor,,5 nM,18
CN1CCN(CCCCOc2ccc3occc(=O)c3c2)CC1,MAOA,enzyme activity,inhibitor,fluorescence,10 µM,5
c1ccc(C(NCCNC(c2ccccc2)c2ccccc2)c2ccccc2)cc1,MAOA,cell-free assay,inhibitor,,10 µM,11
Cn1cc(-c2cccc(N3CCc4c(sc5c4CC(C)(C)C5)C3=O)c2CO)cc(Nc2ccncn2)c1=O,"Cyclin-dependent kinase 5, with p25 (CDK5, Homo sapiens, UniProt Q00535)",enzyme activity,inhibitor,,1 µM,2
C#Cc1n[nH]c2c(-c3cn(C(C)c4ccccn4)c(=O)[nH]c3=O)cc(F)cc12 (centres unmarked),"High affinity nerve growth factor receptor (NTRK1, Homo sapiens, UniProt P04629)",enzyme activity,inhibitor,,1 µM,13.1
CCN(CC)CCCC[C@H](NC(=O)[C@H](CC(C)C)NC(=O)[C@H](C)NC(=O)[C@H](Cc1ccccc1)NC(=O)c1ccc(C(C)(C)C)cc1)C(=O)N[C@@H](CO)C(=O)OC,"Vasoactive intestinal polypeptide receptor 1 (VIPR1, Homo sapiens, UniProt P32241)",ligand displacement,,radioligand,10 µM,-9
CN(C)C(=O)COC(=O)Cc1ccc(OC(=O)c2ccc(NC(=N)N)cc2)cc1,CTSS,enzyme activity,inhibitor,,10 µM,3
O=C(NC[C@H](O)CO)[C@@H]1C[C@H](c2ccccc2)CCN1 (mixture of isomers),"Alpha-1A adrenergic receptor (ADRA1A, Homo sapiens, UniProt P35348)",ligand displacement,,radioligand,10 µM,-16.2
O=c1ccoc2ccc(OCCCCN3CCCCC3)cc12,MAOA,enzyme activity,inhibitor,fluorescence,10 µM,16
C#Cc1n[nH]c2c(-c3cn([C@@H](C)c4ccccc4)c(=O)[nH]c3=O)cc(F)cc12,"Focal adhesion kinase 1 (PTK2, Homo sapiens, UniProt Q05397)",enzyme activity,inhibitor,,0.1 µM,3.8
CN(CCN1CCC(OC(=O)Nc2ccccc2-c2ccccc2)CC1)C(=O)c1ccc(CN2CCC(C(N)=O)CC2)cc1,MAOA,enzyme activity,inhibitor,,1 µM,-2
CCOC(=O)c1ccc(OC(=O)CCCCCNC(=N)N)cc1,CTSS,enzyme activity,inhibitor,,10 µM,4
O=C(Nc1cccnn1)N1CCN([C@@H]2CCOc3cc(C(F)(F)F)ccc32)CC1,"Angiotensin-converting enzyme 2 (ACE2, Homo sapiens, UniProt Q9BYF1)",enzyme activity,inhibitor,,20 µM,3
Cc1ccc2nc(N3C(=O)C(O)=C(C(=O)OC(C)(C)C)C3c3ccc(-c4ccc(Cl)cc4)o3)sc2c1 (centres unmarked),"UDP-N-acetylglucosamine 1-carboxyvinyltransferase (murA, Escherichia coli K-12, UniProt P0A749)",enzyme activity,inhibitor,,20 µM,88
COc1cc(Nc2ncc(F)c(Nc3ccc4c(n3)NC(=O)C(C)(C)O4)n2)cc(OC)c1OC,"Homeodomain-interacting protein kinase 3 (HIPK3, Homo sapiens, UniProt Q9H422)",binding,,competition with immobilised ligand,10 µM,64
N=C(N)c1ccc2cc(OC(=O)c3ccc(N=C(N)N)cc3)ccc2c1,"Dipeptidyl peptidase 3 (DPP3, Homo sapiens, UniProt Q9NY33)",enzyme activity,inhibitor,,10 µM,3
COCc1c(-c2cc3cc(C)cc(OC)c3s2)c2c(N)ncnn2c1CN1CCNC(=O)C1,"Thromboxane-A synthase (TBXAS1, Homo sapiens, UniProt P24557)",enzyme activity,inhibitor,,10 µM,86
